Compounds with a hit are over-represented: about 2% of the library has one in this group of screens.
EBV LMP1 NFkB = inhibitors of Epstein-Barr LMP1-induced NF-kappaB reporter; LMP1-induced NF-kappaB luciferase reporter cells, luminescence; inhibition, % at 12.5 µM; 350,000 tested, 0.69% active; AID 504558; in the data active = inhibition above about 41%; inconclusive = no clear call, values can overlap the other calls
NR2E3 ag-1 = activates human NR2E3 receptor | CHO-S Gal4-NCOR/VP16-NR2E3 two-hybrid, luciferase | inhibition of corepressor binding, % at 3.98 µM | AID 602229 | Q9Y5X4 | 360,000 tested, 0.35% active;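 active = inhibition above the mean of all tested compounds plus 3 SD, cut at about 70% in these data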;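 note: higher means lower luciferase signal from less NR2E3 corepressor binding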
Target sequence (Q9Y5X4 whole entry, looked up, the tested form may be a part): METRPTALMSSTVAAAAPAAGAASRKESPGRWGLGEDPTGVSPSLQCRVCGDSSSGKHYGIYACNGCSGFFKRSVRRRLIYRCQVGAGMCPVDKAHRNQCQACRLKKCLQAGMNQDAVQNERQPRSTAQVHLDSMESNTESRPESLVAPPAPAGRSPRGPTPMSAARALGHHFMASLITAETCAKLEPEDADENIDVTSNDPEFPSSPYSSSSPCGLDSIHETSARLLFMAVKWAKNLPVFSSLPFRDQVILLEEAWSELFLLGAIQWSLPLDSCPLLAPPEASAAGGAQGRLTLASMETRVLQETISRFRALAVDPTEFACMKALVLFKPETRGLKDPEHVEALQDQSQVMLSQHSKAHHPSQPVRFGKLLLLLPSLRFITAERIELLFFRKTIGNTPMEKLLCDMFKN
HIF activator = HIF pathway transcriptional activation | 300,000 tested, 0.32% active | activation, % at 7.5 µM (by protocol) | U2OS HRE-luciferase reporter, luminescence; normalized: DMSO 0%, desferrioxamine 100%;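 active = mean activation of at least 10% of the iron chelator positive control signal, with at least half of replicates also reaching 10%; inconclusive = mean and replicate majority disagree about reaching 10%; inactive = mean and most replicates under 10%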
NR2E3 ag-2 = agonists of human nuclear receptor NR2E3; GST-NR2E3/biotin-RetCOR TR-FRET, 1536-well; 320,000 tested, 0.12% active; inhibition of corepressor binding, % at 4.78 µM; Q9Y5X4; AID 2300;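 active = percent inhibition above the cutoff of mean plus 3 SD of all tested compounds, set per screening campaign, cut at about 20% in these data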
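Material: NR2E3–RetCOR corepressor complex / Incubation: Compound–protein incubation for 5 h at 4 °C / Dosing: compound at 4.8 µM, single dose / Detection: time-resolved FRET / Benchmarks: high control biotin, low control 0.6% DMSO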
TROY signal inh = inhibitors of TROY-dependent NF-kB signaling; Q293 LMP1-TROYcd NF-kB luciferase reporter, 4 h; inhibition, % at 10 µM; 360,000 tested, 0.98% active;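 active = compounds whose plate-normalised and pattern-corrected inhibition of the luciferase reporter signal at the single screening dose is 50% or more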
NR2E3 ag conf = confirmation of human NR2E3 agonists; inhibition, % at 3.98 µM; AID 624378; 2,300 tested, 51% active; shares compounds with NR2E3 ag-1; CHO-S mammalian two-hybrid NR2E3-NCOR, luciferase luminescence;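 active = average inhibition above a cutoff equal to the mean inhibition of all tested compounds plus one SD, cut at about 70% in these data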
VP16 counter = GAL4-VP16 reporter inhibition in NR2E3 agonist counterscreen; shares compounds with NR2E3 ag-1; CHO-S GAL4-VP16 luciferase reporter, luminescence; inhibition, % at 3.98 µM; 2,300 tested, 29% active;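 active = mean inhibition above a cutoff equal to the average over all tested compounds plus one standard deviation, cut at about 70% in these data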;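 note: luciferase from a UAS reporter driven by GAL4-VP16 transactivation; higher means less reporter light so more repression of VP16 activity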
Hits are given with their value; 0 = inactive; ? = inconclusive; - = not tested or not shown.

SMILES	EBV LMP1 NFkB	NR2E3 ag-1	HIF activator	NR2E3 ag-2	TROY signal inh	NR2E3 ag conf	VP16 counter
Cc1ccc(C(=O)c2sc(Nc3ccccc3)c(C#N)c2N)cc1	0	0	0	0	0	-	-
Cc1ccc(NS(=O)(=O)c2ccc(C(=O)N3CCN(c4ccccn4)CC3)cc2)cc1	0	0	0	0	0	0	0
O=C(NCC(=O)N(c1ccc(F)cc1)C(C(=O)NC1CCCCC1)c1cccnc1)c1ccco1 (stereo not drawn)	0	0	0	0	0	-	-
O=C(c1cc(COc2ccc(F)cc2Cl)on1)N1CCN(C2CCCCC2)C(=O)C1	0	0	0	0	0	0	0
CCn1nnnc1SCC(=O)Nc1nc2ccccc2s1	0	0	0	0	0	-	-
CN(CCOc1ccc(Cl)cc1)C(=O)c1cccc(S(=O)(=O)N2CCN(c3ccccc3)CC2)c1	0	85	-	-	0	92	81
Cc1ccc(/C=C2\SC(=S)N(CCCC(=O)NNC(=O)c3ccccc3O)C2=O)cc1	55	0	0	0	69	0	73
CCC(C)(C)c1ccc(Oc2ccc(N)cc2)cc1	51.0	0	0	-	88.7	0	0
BrC(=C\c1ccccc1)/C=N/n1cnnc1	?	0	0	-	0	0	0
Cc1ccc(-n2nnnc2-c2nc3ccccc3s2)cc1	0	0	0	0	0	-	-
CC(C)n1c(SCC(=O)Nc2nc3ccccc3s2)nc2c1c(=O)n(C)c(=O)n2C	0	0	0	0	0	-	-
CN(Cc1cccc2cnccc12)C(=O)c1cc(COc2ccc(F)cc2F)on1	0	72	0	-	0	0	0
COc1ccc2cc(S(=O)(=O)NCc3cccnc3)ccc2c1	0	0	0	0	0	0	0
CCOc1ccc(NS(=O)(=O)c2ccc(C(=O)N3CCCC(C)C3)cc2)cc1 (stereo not drawn)	0	0	0	0	0	73.8	0
O=C(Cn1ncc(Cl)c(Cl)c1=O)Nc1ccc2c(c1)OCO2	0	0	-	0	0	-	-
CCC(C)(C)c1ccc(Oc2cccc(C(=O)O)c2)cc1	0	0	0	0	0	-	-
CC(NS(=O)(=O)c1cc2c3c(c1)CCC(=O)N3CCC2)c1ccccc1 (stereo not drawn)	0	0	0	0	0	-	-
Cc1csc2c(N3CCC(C(=O)O)CC3)ncnc12	0	0	0	0	0	-	-
OC[C@@H]1CN(Cc2ccc(-c3ccccc3)cc2)C[C@H](n2cnc3c(NCc4ccco4)ncnc32)O1	-	0	-	-	0	75	0
CCOc1cccc(-c2c(C(=O)N/N=C(\C)c3ccncc3)nnn2-c2nonc2N)c1	0	0	0	0	0	-	-
CCc1nc(SCc2ccccc2C)n[nH]1	0	0	0	-	0	-	-
Cc1cnc(NC(=O)CN2CCN(c3ccccn3)CC2)s1	0	0	0	0	0	94	0
CC(Nc1ncnc2ccccc12)c1ccccc1 (stereo not drawn)	0	75	0	0	0	96	91
O=C(O)CCc1ccc(-c2ccc(Cl)cc2)o1	0	0	0	0	0	-	-
CC(C)c1nc(CNC(=O)CC2C(=O)NCCN2Cc2ccccc2)cs1 (stereo not drawn)	0	0	-	-	0	-	-
SMILES	EBV LMP1 NFkB	NR2E3 ag-1	HIF activator	NR2E3 ag-2	TROY signal inh	NR2E3 ag conf	VP16 counter
CCNC(=O)C1CCCN(C(=O)c2ccc(C#N)cc2)CC1 (stereo not drawn)	-	0	-	-	0	-	-
CN1C(=O)N(CC(=O)Nc2ccc3c(c2)OCO3)C(=O)C12CCCCC2	0	0	-	-	0	-	-
O=c1c(Br)c(N2CCCC2)cnn1-c1ccccc1	0	0	0	0	0	-	-
OCC1OC(n2ccc3c(NO)ncnc32)C(O)C1O (stereo not drawn)	79.8	101.6	-	-	0	99.4	92.8
COc1ccc(-c2csc(C(C)(O)c3ccc(F)c(F)c3)n2)cc1 (stereo not drawn)	-	0	-	-	0	-	-
O=C1c2ccccc2S(=O)(=O)N1CCS(=O)(=O)c1ccc(F)cc1	0	0	0	0	0	-	-
O=C(Nc1ccc2nc3n(c(=O)c2c1)CCCCC3)c1ccccc1[N+](=O)[O-]	0	0	0	0	0	-	-
CCOC(=O)C1(C)CCN1C(=O)c1cc(OC)ccc1Br (stereo not drawn)	-	0	-	-	0	-	-
Cc1onc(-c2ccccc2)c1C(=O)Nc1ncc([N+](=O)[O-])s1	0	101	0	0	0	99	81
CN(c1ccccc1)S(=O)(=O)c1cccc(NC(=O)c2ccncc2)c1	0	0	0	0	0	0	0
COc1ccc(NS(=O)(=O)c2ccc(C(=O)N3CCCCCC3)cc2)cc1	0	75.6	-	-	0	0	0
O=C(C1CCC(CNS(=O)(=O)c2cccc3nsnc23)CC1)N1CC=C(c2ccccc2)CC1 (stereo not drawn)	0	0	0	0	0	88	0
COc1ccc(C(=O)c2sc(Nc3ccccc3)nc2N)cc1OC	0	102.1	0	0	0	80.4	0
CCOc1ncccc1C(=O)Nc1ccc2nc(C)sc2c1	0	0	0	0	0	-	-
Cc1cc(S(=O)(=O)NCc2ccncc2)c(C)cc1Br	0	101	0	0	0	94	82
Cc1ccc(S(=O)(=O)NCc2ccncc2)cc1	0	74	0	0	0	72	0
CC1=C(CC/C(C)=N/NC(N)=S)C(C)(C)CCC1	0	0	0	0	0	-	-
COc1ccc2ccccc2c1/C=N/Nc1cccc(C(=O)O)c1	0	0	?	0	0	-	-
CCc1ccc(N2CC(C(=O)N3CCN(S(=O)(=O)c4cccc(F)c4)CC3)CC2=O)cc1 (stereo not drawn)	0	0	-	-	0	-	-
O=C(c1cccc(S(=O)(=O)N2CCN(c3ccc(F)cc3)CC2)c1)N1CCCCCCC1	0	0	0	0	0	0	0
CCCN1CCC(=O)N([C@H](CSc2ccccc2)c2ccccc2)CC1	0	0	0	0	0	-	-
COc1ccc(/C=C2\CCC(C3CCCC3)C2=O)cc1 (stereo not drawn)	0	0	0	0	0	-	-
Cc1csc2c(N3CCN(C(=O)Nc4ccc(OC(F)(F)F)cc4)CC3)ncnc12	0	0	0	0	0	90.1	71.2
O=C(c1cc(S(=O)(=O)N2CCOCC2)ccc1Cl)N1CCC(Cc2ccccc2)CC1	0	0	0	0	0	0	0
COc1cccc(N2CCN(C(=O)C3CCN(C(=O)Nc4ccccc4)CC3)CC2)c1	0	0	-	-	0	-	-
O=C(O)c1ccccc1C(c1ccccc1)c1ccccc1O (stereo not drawn)	0	0	-	-	0	-	-

Source: PubChem BioAssay
